Results on 31 compounds are retold here after ChEMBL document CHEMBL3352402, “Pharmacological evaluation and docking studies of α,β-unsaturated carbonyl based synthetic compounds as inhibitors of secretory phospholipase A₂, cyclooxygenases, lipoxygenase and proinflammatory cytokines” (Bioorg Med Chem, 2014).

Assay [1] concerns RAW264.7. As to the kind of experiment: Inhibition of TNFalpha expression in mouse RAW264.7 cells at 10 uM per-treated with compound for 2 hrs before LPS challenge for 22 hrs by ELISA method. In kind it is functional. In general terms: An ELISA detects its analyte on a solid surface through an enzyme-linked reagent.
Assay [2] deals with Lipoxygenase (Glycine max) (UniProt Q39829). The assay can be described thus: Inhibition of soybean lipoxygenase at 40 ug/mL after 5 mins by colorimetric assay.
Assay [3] concerns the target T1, Prostaglandin G/H synthase 2 (Homo sapiens, UniProt P35354).
T1 sequence (P35354 whole entry): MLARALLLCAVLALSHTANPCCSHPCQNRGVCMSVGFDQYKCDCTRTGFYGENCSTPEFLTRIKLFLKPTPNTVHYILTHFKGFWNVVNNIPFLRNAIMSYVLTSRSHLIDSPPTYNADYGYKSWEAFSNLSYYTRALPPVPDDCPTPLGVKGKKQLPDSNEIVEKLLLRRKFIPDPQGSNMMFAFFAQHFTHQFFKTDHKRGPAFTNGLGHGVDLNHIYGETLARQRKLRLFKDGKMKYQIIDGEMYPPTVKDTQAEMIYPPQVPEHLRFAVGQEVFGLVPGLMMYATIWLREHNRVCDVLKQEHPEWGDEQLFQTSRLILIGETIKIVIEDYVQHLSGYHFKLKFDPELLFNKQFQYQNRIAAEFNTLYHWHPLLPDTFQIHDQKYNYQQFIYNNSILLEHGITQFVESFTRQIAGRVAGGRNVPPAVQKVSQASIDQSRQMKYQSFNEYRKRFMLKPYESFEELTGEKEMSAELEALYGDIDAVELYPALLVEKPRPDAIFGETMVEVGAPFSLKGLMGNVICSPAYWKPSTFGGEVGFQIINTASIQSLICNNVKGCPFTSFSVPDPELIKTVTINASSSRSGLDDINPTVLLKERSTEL
As to the kind of experiment: Inhibition of human recombinant COX2 using arachidonic acid substrate assessed as PGE2 production ELISA method after 2 mins.

The subject of assay [4] is RAW264.7. The assay can be described thus: Inhibition of IL6 release in mouse RAW264.7 cells at 10 uM per-treated with compound for 2 hrs before LPS challenge for 22 hrs by ELISA method. In kind it is functional. In a few lines:
(§1)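 RAW 264.7 macrophages grown in DMEM with 10% heat-inactivated FBS and 1% Pen Strep, 37°C, 5% CO2. Pretreated 2 h with compound (10 µM) or vehicle, then LPS (0.5 µg/ml, in PBS) 22 h. Medium was centrifuged and cytokine measured by mouse ELISA. Levels were normalized to total protein of the cell pellet and expressed as percent of LPS control. Triplicates, mean ± SEM.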

The nature of assay [5]: Inhibition of sPLA2-V (unknown origin) using substrate 1,2-bis(heptanoylthio)-glycerophosphocholine by Ellman's method based photometric assay. Further details: species or system Homo sapiens.
Assay [6] has as its target Lipoxygenase (Glycine max, UniProt Q39829). The assay can be described thus: Inhibition of soybean lipoxygenase after 5 mins by colorimetric assay. In a few lines: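 Purified soybean lipoxygenase resuspended in 0.1 M Tris-HCl, pH 7. Enzyme plus test sample was started with substrate (dissolved in KOH, diluted to 1 mM) at room temperature for 5 min. Chromogen was added for 5 min to stop the reaction, then absorbance read at 490 nm. Activity is relative to enzyme plus substrate alone.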

Assay [7] addresses T2, Prostaglandin G/H synthase 1 (Ovis aries, UniProt P05979).
T2 sequence (P05979 whole entry): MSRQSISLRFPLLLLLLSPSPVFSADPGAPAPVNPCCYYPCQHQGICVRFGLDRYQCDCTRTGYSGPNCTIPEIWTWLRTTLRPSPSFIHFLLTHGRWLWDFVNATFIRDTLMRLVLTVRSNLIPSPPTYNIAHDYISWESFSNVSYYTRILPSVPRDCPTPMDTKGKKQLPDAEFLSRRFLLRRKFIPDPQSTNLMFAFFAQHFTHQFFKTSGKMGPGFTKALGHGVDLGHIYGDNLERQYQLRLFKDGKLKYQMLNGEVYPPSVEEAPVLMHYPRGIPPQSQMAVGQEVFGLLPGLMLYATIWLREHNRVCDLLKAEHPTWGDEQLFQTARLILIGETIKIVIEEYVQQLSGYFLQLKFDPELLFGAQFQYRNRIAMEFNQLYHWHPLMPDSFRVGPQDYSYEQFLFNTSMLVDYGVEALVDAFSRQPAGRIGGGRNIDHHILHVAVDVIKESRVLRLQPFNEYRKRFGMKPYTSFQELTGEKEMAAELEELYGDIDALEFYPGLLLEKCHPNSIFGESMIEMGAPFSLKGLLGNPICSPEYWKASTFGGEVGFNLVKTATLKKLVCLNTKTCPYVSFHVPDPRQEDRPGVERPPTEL
The assay can be described thus: Inhibition of ovine COX1 using arachidonic acid substrate assessed as PGE2 production ELISA method after 2 mins.

Assay [8] concerns RAW264.7. The assay can be described thus: Immunostimulatory activity in mouse RAW264.7 cells assessed as stimulation of IL6 release at 10 uM per-treated with compound for 2 hrs before LPS challenge for 22 hrs by ELISA method. Format: functional, cell-based. The gist of the method:
as §1

Assay [9] concerns RAW264.7. The assay can be described thus: Immunostimulatory activity in mouse RAW264.7 cells assessed as stimulation of TNFalpha expression at 10 uM per-treated with compound for 2 hrs before LPS challenge for 22 hrs by ELISA method. In kind it is functional, cell-based. The gist of the method: as §1

SMILES strings stand for the structures. pIC50: −log10 of the molar value. Active and inactive are the calls of the source. The calls are words filed in the database; no cut-off is given here.

For `CCOC(OCC)c1ccc(/C=C2\CN(C)C/C(=C\c3ccc(C(OCC)OCC)cc3)C2=O)cc1`, the values for the inhibition at 10 µM in assay [1] and in assay [4] were 73% and 76%, respectively. The same compound had an inhibition in [2] of 67.6%. Moreover, the negative-log IC50 (pIC50) was 4.42 in assay [3], 5.38 in assay [5] and 4.18 in [6].

Consider `O=C1/C(=C/c2ccc(N3CCCC3)cc2)CCc2ccccc21`, for which the pIC50 in [7] was 4.48; in [3], under 4.00; in assay [5], 4.27.

Turning to `CC(Cc1ccc(O)c(O)c1)C(C)Cc1ccc(O)c(O)c1` (stereo not given) [NORDIHYDROGUAIARETIC ACID], the pIC50 in assay [6] was 5.03.

With `CN1C/C(=C\c2ccc(N3CCCC3)cc2)C(=O)/C(=C/c2ccc(N3CCCC3)cc2)C1`, the pIC50 in assay [7] was 4.16; in assay [3] it was under 4.00; in assay [5] it was 4.95.

Take `CN(C)c1ccc(/C=C2/CCC/C(=C\c3ccc(N(C)C)cc3[N+](=O)[O-])C2=O)c([N+](=O)[O-])c1`: the pIC50 in assay [7] was 6.38; in assay [3], under 4.00; in assay [5] it was 4.95; in assay [6] it was 4.53.

Take `CN(C)c1ccc(/C=C2\CCc3ccccc3C2=O)c([N+](=O)[O-])c1`: the figures for the pIC50 in assay [7], in assay [3] and in assay [5] were 4.67, 4.55 and 4.43, respectively. For the same compound, the result in assay [8] was Active.

For `CN(C)c1ccc(/C=C/C(=O)/C=C/c2ccc(N(C)C)cc2[N+](=O)[O-])c([N+](=O)[O-])c1`, the pIC50 in assay [7] was 5.40; in assay [3], 4.82; in assay [5], 4.74; in assay [6] it was 3.99. Further, the inhibition at 10 µM in assay [4] was determined as 76%.

Take `CCOC(OCC)c1ccc(/C=C2\CNC/C(=C\c3ccc(C(OCC)OCC)cc3)C2=O)cc1`: the inhibition at 10 µM in assay [1] and in assay [4] was 91% in each case. Besides, the pIC50 in assay [3] is 4.56; in [5], 5.15; in assay [6], 4.05.

With `CN(C)c1ccc(/C=C2\Cc3ccccc3C2=O)c([N+](=O)[O-])c1`, the pIC50 in assay [7] was 5.00; in [3], 4.83; in assay [5], 4.55.

For the compound `CCOC(OCC)c1ccc(/C=C2\Cc3ccccc3C2=O)cc1`, the pIC50 in assay [7] is 5.65; in [3], 4.71; in assay [5], 4.43.

In the case of `CCOC(OCC)c1ccc(/C=C2\COC/C(=C\c3ccc(C(OCC)OCC)cc3)C2=O)cc1`, in [1], the inhibition at 10 µM was 73%. For the same compound, the pIC50 in [3] was 4.95; in [5], 5.06; in assay [6] it was 4.04.

Take `O=C1/C(=C/c2ccc(N3CCCC3)cc2)COC/C1=C\c1ccc(N2CCCC2)cc1`: the pIC50 in [7] is 4.40; in assay [3], under 4.00; in assay [5] it was 4.82.

With `CCOC(OCC)c1ccc(/C=C2\CC/C(=C\c3ccc(C(OCC)OCC)cc3)C2=O)cc1`, the pIC50 in assay [3] was 4.83.

With `O=C1/C(=C/c2ccc(N3CCCC3)cc2)CNC/C1=C\c1ccc(N2CCCC2)cc1`, the results for the pIC50 in assay [3] and in assay [5] were under 4.00 and 4.92, respectively.

Turning to `CCOC(OCC)c1ccc(/C=C2\CN(Cc3ccccc3)C/C(=C\c3ccc(C(OCC)OCC)cc3)C2=O)cc1`, the pIC50 in [7] was 5.50; in [3], under 4.00; in assay [5], 4.75.

Regarding `O=C1/C(=C/c2ccc(N3CCCC3)cc2)CCC/C1=C\c1ccc(N2CCCC2)cc1`, the negative logarithm of the IC50 (pIC50) in [7] is 4.47; in assay [3], 4.27; in assay [5] it was 4.55.

Regarding `O=C(/C=C/c1ccc(N2CCCC2)cc1)C1CCc2ccccc2C1=O` (stereo not given), in assay [8], the result was Active. The results for the pIC50 in assay [3] and in assay [5] were 4.21 and 4.36, respectively.

Turning to `O=C1/C(=C/c2ccc(N3CCCC3)cc2)CC/C1=C\c1ccc(N2CCCC2)cc1`, the pIC50 in [7] is 4.42; in assay [3], 4.34; in assay [5] it was 4.25. The result in [9] was Active.

The compound `C[C@@H]1C[C@H]2[C@@H]3CCC4=CC(=O)C=C[C@]4(C)[C@@]3(F)[C@@H](O)C[C@]2(C)[C@@]1(O)C(=O)CO` [DEXAMETHASONE] gave a pIC50 in assay [5] of 6.21.

On to `O=C1/C(=C/c2ccc(N3CCCC3)cc2)CN(Cc2ccccc2)C/C1=C\c1ccc(N2CCCC2)cc1`, for which the pIC50 in assay [7] is 4.29; in [3], 4.24; in assay [5] it was 4.72.

`O=C(/C=C/c1ccc(N2CCCC2)cc1)/C=C/c1ccc(N2CCCC2)cc1`: the pIC50 in [7] is 4.31; in assay [3], 4.16; in assay [5], 4.53.

In the case of `CN(C)c1ccc(/C=C2\CNC/C(=C\c3ccc(N(C)C)cc3[N+](=O)[O-])C2=O)c([N+](=O)[O-])c1`, the pIC50 was 6.17 in assay [7], 5.10 in assay [3], 5.38 in assay [5] and 4.40 in assay [6]. The inhibition at 10 µM in assay [1] is 73%; in assay [4] it was 76%.

Take `CN(C)c1ccc(/C=C/C(=O)C2CCc3ccccc3C2=O)c([N+](=O)[O-])c1` (stereo not given): the pIC50 in assay [7] was 4.53; in assay [3] it was 4.42; in assay [5] it was 4.65; in assay [6], 3.80.

Take `CN(C)c1ccc(/C=C2\CC/C(=C\c3ccc(N(C)C)cc3[N+](=O)[O-])C2=O)c([N+](=O)[O-])c1`: the pIC50 was under 4.00 in assay [3] and 4.42 in [5].

Consider `CN(C)c1ccc(/C=C2\CN(Cc3ccccc3)C/C(=C\c3ccc(N(C)C)cc3[N+](=O)[O-])C2=O)c([N+](=O)[O-])c1`, for which the pIC50 in assay [7] was 4.84; in assay [3] it was 4.72; in assay [5], 4.82; in assay [6] it was 3.68.

For the compound `CCOC(OCC)c1ccc(/C=C2\CCc3ccccc3C2=O)cc1`, the results for the pIC50 in assay [3] and in assay [5] were under 4.00 and 4.24, respectively. The outcome in assay [9] was Active.

As to `CCOC(OCC)c1ccc(/C=C2\CCC/C(=C\c3ccc(C(OCC)OCC)cc3)C2=O)cc1`, the pIC50 in [3] was 4.76; in [5], 4.90; in assay [6], 4.08.

As for `CCOC(OCC)c1ccc(/C=C/C(=O)/C=C/c2ccc(C(OCC)OCC)cc2)cc1`, the pIC50 is 5.49 in assay [7], 4.50 in [3], 4.72 in [5] and 3.68 in [6]. Moreover, the inhibition at 10 µM in assay [4] is 76%.

As for `CN(C)c1ccc(/C=C2\COC/C(=C\c3ccc(N(C)C)cc3[N+](=O)[O-])C2=O)c([N+](=O)[O-])c1`, the pIC50 in [7] is 6.14; in assay [3] it was 4.73; in assay [5], 5.11; in assay [6], 4.35. Also, the inhibition at 10 µM in assay [1] amounted to 73%; in [4], 76%.

On to `O=C1/C(=C/c2ccc(N3CCCC3)cc2)Cc2ccccc21`, for which the outcome in [8] and in [9] was Active. The pIC50 was 4.26 in assay [3] and 4.17 in assay [5].

As to `CN1C/C(=C\c2ccc(N(C)C)cc2[N+](=O)[O-])C(=O)/C(=C/c2ccc(N(C)C)cc2[N+](=O)[O-])C1`, the pIC50 was 5.91 in assay [7], 5.04 in assay [3], 5.66 in assay [5] and 4.42 in assay [6]. In addition, the inhibition at 10 µM in assay [1] and in assay [4] was 91% each time.

What is called inhibition is the drop in the measured response relative to a control, in per cent. As a reminder, the pIC50 is the negative decadic logarithm of the IC50, by convention in mol/L.
